According to ChEMBL document CHEMBL1122071, “Avermectin acyl derivatives with anthelmintic activity” (1982):

Legend:
Type in all cases: functional
Cooperia curticei [1] = assay: Anthelmintic efficacy against adult Cooperia curticei. in sheep at dose of 0.1 mg/kg administered subcutaneously; settings: route subcutaneous
Cooperia curticei [2] = assay: Anthelmintic efficacy against immature (EL4) Cooperia curticei. in sheep at dose of 0.1 mg/kg administered subcutaneously; settings: route subcutaneous
Haemonchus contortus = assay: Anthelmintic efficacy against adult Haemonchus contortus (H.c) in sheep at dose of 0.1 mg/kg administered subcutaneously; settings: route subcutaneous
Summary of the method: (§1)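 Experimentally infected lambs carrying mixed nematode species each received 0.1 mg/kg by subcutaneous injection, one sheep per treatment. An untreated infected group of 6 lambs served as comparison, with worm burdens given as the geometric mean number of worms per lamb. Efficacy was scored for each parasite species.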

[3] = tested on: Oesophagostomum columbianum; assay: Anthelmintic efficacy against Oseophagostomum columbianum (Oe. c) in sheep at dose of 0.1 mg/kg administered subcutaneously; settings: route subcutaneous; summary of the method: as §1
Trichostrongylus axei = assay: Anthelmintic efficacy against Trichostrongylus axei (T.a) in sheep at dose of 0.1 mg/kg administered subcutaneously; 60-89; settings: route subcutaneous; summary of the method: as §1
[4] = tested on: Trichostrongylus colubriformis; assay: Minimal dose necessary to eliminate > 83% of Trichostrongylus colubriformis infection in gerbils
[5] = tested on: Trichostrongylus colubriformis; assay: Anthelmintic efficacy against Trichostrongylus colubriformis (T.c) in sheep at dose of 0.1 mg/kg administered subcutaneously; settings: route subcutaneous; summary of the method: as §1

`CC[C@H](C)[C@H]1O[C@]2(C=C[C@@H]1C)C[C@@H]1C[C@@H](C/C=C(\C)[C@@H](O[C@H]3C[C@@H](OC)[C@@H](O[C@H]4C[C@@H](OC)[C@@H](OC(=O)CCC(=O)O)[C@H](C)O4)[C@H](C)O3)[C@@H](C)/C=C/C=C3\CO[C@@H]4[C@H](O)C(C)=C[C@@H](C(=O)O1)[C@]34O)O2` gave an Efficacy (Cooperia curticei [1]) greater than 90%, an Efficacy (Cooperia curticei [2]) greater than 90% and an Efficacy (Haemonchus contortus) greater than 90%. The Efficacy [3] was greater than 90%, the Efficacy (Trichostrongylus axei) was 60% and the Dose [4] was 0.03 mg/kg. It also gave an Efficacy [5] greater than 90%.
